# Screening data from PubChem.
# TRPC4 PAM – allosteric potentiators of mouse TRPC4 channel | Q9QUQ5 | HEK293 TRPC4beta/mu-opioid, DAMGO EC20, Fluo-4 Ca2+ flux; stronger effect = higher value | B-score at 10 µM | 310,000 tested, 0.42% active | AID 2227;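 active means B-score of calcium response area above 5 SD of library B-scores, with initial fluorescence ratio within 5 SD of library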;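 further: B-score of integrated fluorescence ratio over time as area under calcium response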
# TRPC6 inhibitor – mouse TRPC6 channel inhibition. B-score at 10 µM. 310,000 tested, 1.1% active. AID 2553. HEK293-TRPC6, membrane potential dye, ACh-evoked depolarization; stronger effect = lower value;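 active means B-score under library mean minus 3 SD, initial fluorescence not abnormally high, positive integrated signal ratio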;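 further: B-score derived from integrated fluorescence ratio over the kinetic read; more negative B-score means stronger inhibition of depolarization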
# TRPC4 block – TRPC4 (mouse) channel inhibition; B-score at 10 µM; 300,000 tested, 0.39% active; Q9QUQ5; HEK293 TRPC4beta/mu-opioid, DAMGO-evoked Fluo4 calcium flux; stronger effect = lower value; AID 2247;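 active means B-score over 3 SD under the library average, no early fluorescence shift, positive overall ratio signal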
#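 Assay system – HEK293 line stably carrying TRPC4beta and mu-opioid receptor · Doses – single dose · Detection – Fluo4 calcium-dye fluorescence, kinetic read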
# TRPC6 activator – activators of mouse TRPC6 channel. Q61143. HEK293-TRPC6 membrane potential dye fluorescence; stronger effect = higher value. B-score at 10 µM. 310,000 tested, 0.13% active;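 active means B-score of the integrated fluorescence ratio above library mean plus 3 SD, and starting fluorescence ratio within library mean plus 5 SD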;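 further: higher score means more depolarization so channel activation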
# TRPC4 agonist – opens the mouse TRPC4 cation channel. 310,000 tested, 0.49% active. HEK293 TRPC4beta/mu-opioid, Fluo4 calcium fluorescence; stronger effect = higher value. AID 2237. B-score at 10 µM;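 active means B-score above 5 SD of library B-scores, and initial fluorescence ratio not above library mean plus 5 SD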;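 further: positive B-score marks a calcium rise read as TRPC4 activation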
#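 Technique: kinetic Fluo4 calcium fluorescence; Test system: TRPC4beta and mu-opioid receptor HEK293 stable cells; Measure: B-scored integrated calcium fluorescence ratio; Benchmarks: low control buffer alone, high control maximal DAMGO; Schedule: 45 min room-temperature Fluo4 loading, 110 s read.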
# Starred values were filed as active, the others as inactive; i = inactive; . = no result given; ! = not confirmed by another sample. In the library only some 2.3% were active in any assay of this set; here they are far more common.
SMILES,TRPC4 PAM,TRPC6 inhibitor,TRPC4 block,TRPC6 activator,TRPC4 agonist
COc1ccc(CN2CC[C@H]3C=CC[C@@H](C(=O)NCCc4ccccc4)[C@H]3C2=O)cc1OC,i,i,.,i,i
Cc1cccc(Cl)c1OCCCCn1ccnc1,i,i,.,i,77*
CC(=NCCN1CCN(C(C)=C2C(=O)c3ccccc3C2=O)CC1)C1=C(O)CC(C)(C)CC1=O,14*,i,i,i,i
Cc1ccc(NC(=O)NCc2ccccn2)cc1Cl,i,i,i,i,i
COc1ccc(/C(C)=N/NC2=NCCN2)cc1Cl,i,i,i,i,i
Cc1ccc(Sc2ncccc2C(=O)NCC(c2ccc(F)cc2)N2CCOCC2)cc1C (stereo not given),i,i,i,i,i
O=C(CCN1CCN(C/C=C/c2ccccc2)CC1)Nc1ccc(Cl)cc1,i,i,i,i,i
Cc1cc(N2CCCCCC2)nc2ccc(F)cc12,i,i,-6*,i,i
CCCOc1ccc(C2=CSC3=NCCN23)cc1[N+](=O)[O-],i,-6.2*,i,i,i
O=C(COC(=O)C12CC3CC(CC(C3)C1)C2)Nc1nccs1,i,i,i,i,i
COc1ccc2[nH]c(C(=O)N3CCC(n4nccc4NC(=O)C4CC4)CC3)c(C)c2c1,i,i,i,i,i
O=C(Nc1cccc(Cl)c1)N1CCN2C(=O)c3ccccc3C12c1ccccc1 (stereo not given),i,i,-6*,i,i
O=C(NNc1nc(N2CCOCC2)nc(N2CCOCC2)n1)Nc1ccc(Cl)cc1,i,i,i,i,i
Cc1ccc(S(=O)(=O)NCCC(=O)NCC(c2ccco2)N2CCCCC2)cc1C (stereo not given),i,i,-6*,i,72*
COC(=O)c1ccc(CNC(=O)C(NC(=O)c2ccco2)C(C)C)cc1 (stereo not given),i,i,i,i,i
O=C(Cc1cccs1)NNC(=S)NC(=O)c1ccccc1,i,i,i,i,52*
COc1ccc(C(=O)c2no[n+]([O-])c2C(=O)c2ccc(OC)cc2)cc1,53*,i,i,i,i
O=C1CCc2cc(S(=O)(=O)NCc3ccccc3Cl)cc3c2N1CC3,i,i,i,i,i
CN1CCN(NC(=O)c2cccc(Br)c2)CC1,19*,i,i,i,i
Cc1c(N(C)S(=O)(=O)c2cccc(C(=O)NCC3CCCO3)c2)c(=O)n(-c2ccccc2)n1C (stereo not given),i,i,i,i,i
COc1ccc(C(C(=O)NCc2ccccc2)N(C(=O)c2snc(C(N)=O)c2N)c2ccccc2OC)cc1 (stereo not given),i,i,i,i,i
Cc1ccc(N(C(=O)c2csnn2)C(C(=O)NC2CCCCC2)c2cccnc2)cc1 (stereo not given),i,i,i,i,i
O=C(NC1CCCC1)c1cc2cc(Br)ccc2o1,i,i,i,i,i
CCCC1=Nc2cc(C(=O)N3CCCC3)ccc2Sc2ccc(C)cc21,i,i,i,i,54*
CCC(=O)N1CCc2cc(S(=O)(=O)NCCN3CCCCC3CC)ccc21 (stereo not given),i,i,-9*,i,i
SMILES,TRPC4 PAM,TRPC6 inhibitor,TRPC4 block,TRPC6 activator,TRPC4 agonist
Clc1ccc(-c2cn3c(n2)-c2ccccc2C3)cc1Cl,i,i,i,i,i
Cn1cc(CN2CCCCC2CO)c(-c2ccc(Oc3ccccc3)cc2)n1 (stereo not given),i,i,-7*,i,i
CN1CCN(c2ccc(NC(=O)c3ccc(Br)o3)cc2)CC1,i,i,-7*,i,i
CNC(=S)N1N=C(c2ccc(C)cc2)CC1c1cc(OC)ccc1OC (stereo not given),17*,i,i,i,i
C/C(=N\N1CCN(C)CC1)c1ccc(Cl)c(Cl)c1,15*,i,i,i,i
O=C(N/N=C/C(Br)=C/c1ccccc1)c1ccccc1[N+](=O)[O-],12*,i,i,i,i
O=c1c2ccccc2ncn1-c1ccc([N+](=O)[O-])cc1[N+](=O)[O-],i,i,i,i,i
COc1ccc(C(=O)NNC(=S)NC(=O)C(C)(C)C)cc1,i,i,i,i,225*
COc1cc(C=O)ccc1OC(=O)c1ccc(C(C)C)cc1,i,i,-6*,i,i
CC(C)(C)c1csc(NC(=O)Cc2cccs2)n1,69*,i,i,i,i
COc1ccc(C2N(c3ccccc3)C(=S)N3CCCN23)cc1 (stereo not given),i,i,i,i,i
CN(C)C(CNC(=O)c1ccc2nc[nH]c2c1)c1ccccc1 (stereo not given),i,i,i,i,142*
COc1ccc(NC(=O)C2CCN(S(=O)(=O)c3ccc(OC)c(OC)c3)CC2)cc1,i,i,i,i,i
CCN(CC)S(=O)(=O)c1ccc(N2CCCC2)c(NC(=O)C2=COCCO2)c1,i,i,i,i,i
Cc1ccc(-c2ccc3c(c2)S(=O)(=O)c2ccccc2C3=O)cc1,29*,i,i,i,i
Cn1c(=O)n(CCCO)c(=O)c2c1nc1n2CCCN1Cc1ccccc1,i,i,-6*,i,i
c1ccc(CCNc2ccnc3cc4ccccc4cc23)cc1,i,i,i,i,i
Clc1ccc2nc(CN3CCCc4ccccc43)cn2c1,21*,i,i,i,i
CCCC(=O)c1ccc(N2CCN(C(=O)c3ccccc3Br)CC2)c(F)c1,11*,i,i,i,i
NNc1nnc2c3cc(F)ccc3n(Cc3ccccc3)c2n1,i,i,i,i,i
C=CCc1ccccc1OCC(O)CN1CCN(Cc2ccc3c(c2)OCO3)CC1 (stereo not given),i,i,-7*!,i,i
CCCNC(=O)NC(=O)COC(=O)CNS(=O)(=O)/C=C/c1ccccc1,i,i,i,i,i
Cc1ccc(C)n1-c1nnc(N2CCC(C(=O)NCCCN3CC(C)CC(C)C3)CC2)s1 (stereo not given),i,i,i,i,88*
CC1=C(C(=O)NCc2ccccc2)C(c2ccccc2OCC(N)=O)NC(=O)N1 (stereo not given),i,i,i,i,i
